Columns and labels:
Format in all cases: functional, tissue-based
[1] = molecular target: Histamine H1 receptor (Cavia porcellus) (UniProt P31389); test: Antagonist activity at histamine H1 receptor in Dunkin-Hartley guinea pig ileum assessed as inhibition of histamine-induced contractions at 10 umol/L; conditions: at 10 µM
How it was run: (§1)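 Ileum segments (2 cm) were taken from stunned animals and mounted in an organ bath under 1 g initial load. The bath held Tyrode's solution at 37 °C, continuously oxygenated. After 20 min stabilization, noncumulative submaximal histamine stimuli were given. Isometric contractions were recorded without compound and after 3-5 min incubation with compound.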

[2] = molecular target: Histamine H1 receptor (Cavia porcellus) (UniProt P31389); test: Antagonist activity at histamine H1 receptor in Dunkin-Hartley guinea pig ileum assessed as inhibition of histamine-induced contractions at 30 umol/L; conditions: at 30 µM; how it was run: as §1
[3] = molecular target: Histamine H1 receptor (Cavia porcellus) (UniProt P31389); test: Antagonist activity at histamine H1 receptor in Dunkin-Hartley guinea pig ileum assessed as inhibition of histamine-induced contractions at 3 umol/L; conditions: at 3 µM; how it was run: as §1

Sequence of Histamine H1 receptor (Cavia porcellus) (P31389 whole entry): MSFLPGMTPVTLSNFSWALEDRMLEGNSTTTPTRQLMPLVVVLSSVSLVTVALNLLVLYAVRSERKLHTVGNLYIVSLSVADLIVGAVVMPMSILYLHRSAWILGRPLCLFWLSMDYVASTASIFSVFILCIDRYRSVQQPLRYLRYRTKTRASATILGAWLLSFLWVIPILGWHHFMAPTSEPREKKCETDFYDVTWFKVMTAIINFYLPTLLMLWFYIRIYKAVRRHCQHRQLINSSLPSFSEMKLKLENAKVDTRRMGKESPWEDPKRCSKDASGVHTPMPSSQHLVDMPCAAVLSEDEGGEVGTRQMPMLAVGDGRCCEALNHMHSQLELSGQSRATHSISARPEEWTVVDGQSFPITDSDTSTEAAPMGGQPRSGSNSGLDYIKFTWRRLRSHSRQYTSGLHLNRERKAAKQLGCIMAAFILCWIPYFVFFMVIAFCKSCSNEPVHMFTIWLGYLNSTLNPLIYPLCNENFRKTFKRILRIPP

Compound: COc1ccccc1/C=C1\OC(=O)C=C1CN1CCC(=C2c3ccc(Cl)cc3CCc3cccnc32)CC1
- inhibition [1]: 59.2%
- inhibition [2]: 87.8%
- inhibition [3]: 29.4%

Compound: O=C1C=C(CN2CCC(=C3c4ccc(Cl)cc4CCc4cccnc43)CC2)/C(=C/c2ccc(O)cc2)O1
- inhibition [1]: 41%
- inhibition [2]: 65.6%
- inhibition [3]: 3.54%

Compound: CCOC(=O)N1CCC(=C2c3ccc(Cl)cc3CCc3cccnc32)CC1
- inhibition [1]: 33.4%
- inhibition [2]: 64.7%
- inhibition [3]: 15.7%

Compound: O=C1C=C(CN2CCC(=C3c4ccc(Cl)cc4CCc4cccnc43)CC2)C(C(O)c2ccccc2)O1 (configuration not stated)
- inhibition [3]: 42.7%

Compound: COc1cc(/C=C2\OC(=O)C=C2CN2CCC(=C3c4ccc(Cl)cc4CCc4cccnc43)CC2)ccc1O
- inhibition [1]: 42.5%
- inhibition [2]: 62.6%
- inhibition [3]: 4.67%

Compound: COc1ccccc1C(O)C1OC(=O)C=C1CN1CCC(=C2c3ccc(Cl)cc3CCc3cccnc32)CC1 (configuration not stated)
- inhibition [1]: 61.5%
- inhibition [2]: 74.1%
- inhibition [3]: 40.8%

Compound: CS(=O)(=O)c1ccc(/C=C2\OC(=O)C=C2CN2CCC(=C3c4ccc(Cl)cc4CCc4cccnc43)CC2)cc1
- inhibition [1]: 50.4%
- inhibition [2]: 71.9%
- inhibition [3]: 12.4%

Compound: COc1cc(/C=C2\OC(=O)C=C2CN2CCC(=C3c4ccc(Cl)cc4CCc4cccnc43)CC2)cc(OC)c1OC
- inhibition [1]: 32.9%
- inhibition [2]: 52.8%
- inhibition [3]: 4.23%

Compound: Clc1ccc2c(c1)CCc1cccnc1C2=C1CCNCC1
- inhibition [1]: 77.7%
- inhibition [2]: 80.4%
- inhibition [3]: 47.4%

Compound: O=C1C=C(CN2CCC(=C3c4ccc(Cl)cc4CCc4cccnc43)CC2)/C(=C/c2ccc(Cl)cc2)O1
- inhibition [1]: 51.3%
- inhibition [2]: 66.7%
- inhibition [3]: 37%

Compound: CN(C)c1ccc(/C=C2\OC(=O)C=C2CN2CCC(=C3c4ccc(Cl)cc4CCc4cccnc43)CC2)cc1
- inhibition [1]: 77.6%
- inhibition [2]: 82.3%
- inhibition [3]: 61.6%

Compound: O=C1C=C(CN2CCC(=C3c4ccc(Cl)cc4CCc4cccnc43)CC2)CO1
- inhibition [1]: 79%
- inhibition [2]: 94.8%
- inhibition [3]: 33.4%

Compound: O=C1C=C(CN2CCC(=C3c4ccc(Cl)cc4CCc4cccnc43)CC2)/C(=C/c2ccc(F)cc2)O1
- inhibition [1]: 19%
- inhibition [2]: 30.6%
- inhibition [3]: 6.99%

Reference: ChEMBL document CHEMBL1156917, “Stereoselective synthesis of desloratadine derivatives as antagonist of histamine” (Bioorg Med Chem, 2010)
